DAGLB inh – DAGLB lipase inhibitors, primary screen, biochemical, fluorescence, HTS; 340,000 tested, 0.059% active; Diacylglycerol lipase-beta (Homo sapiens), Q8NCG7; AID 504411, 2011; inhibition, % at 5.17 µM; HEK293T DAGLB membrane lysate, EnzChek fluorogenic substrate; in the data active means inhibition above about 34%;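 further: 0% = enzyme with vehicle and 100% = wells lacking enzyme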
VLA-4 inh – inhibition in human VLA-4 binding assay, primary screen, VLA-4 allosteric modulator project, MLPCN library, flow cytometry, VLA-4 expressing cells; Integrin alpha-4 (Homo sapiens), P13612; ligand binding flow cytometry; inhibition, % (about 7 µM as worked out from the volumes in the protocol); 330,000 tested, 0.2% active; in the data active means inhibition above about 50%
Target sequence (P13612 whole entry, looked up): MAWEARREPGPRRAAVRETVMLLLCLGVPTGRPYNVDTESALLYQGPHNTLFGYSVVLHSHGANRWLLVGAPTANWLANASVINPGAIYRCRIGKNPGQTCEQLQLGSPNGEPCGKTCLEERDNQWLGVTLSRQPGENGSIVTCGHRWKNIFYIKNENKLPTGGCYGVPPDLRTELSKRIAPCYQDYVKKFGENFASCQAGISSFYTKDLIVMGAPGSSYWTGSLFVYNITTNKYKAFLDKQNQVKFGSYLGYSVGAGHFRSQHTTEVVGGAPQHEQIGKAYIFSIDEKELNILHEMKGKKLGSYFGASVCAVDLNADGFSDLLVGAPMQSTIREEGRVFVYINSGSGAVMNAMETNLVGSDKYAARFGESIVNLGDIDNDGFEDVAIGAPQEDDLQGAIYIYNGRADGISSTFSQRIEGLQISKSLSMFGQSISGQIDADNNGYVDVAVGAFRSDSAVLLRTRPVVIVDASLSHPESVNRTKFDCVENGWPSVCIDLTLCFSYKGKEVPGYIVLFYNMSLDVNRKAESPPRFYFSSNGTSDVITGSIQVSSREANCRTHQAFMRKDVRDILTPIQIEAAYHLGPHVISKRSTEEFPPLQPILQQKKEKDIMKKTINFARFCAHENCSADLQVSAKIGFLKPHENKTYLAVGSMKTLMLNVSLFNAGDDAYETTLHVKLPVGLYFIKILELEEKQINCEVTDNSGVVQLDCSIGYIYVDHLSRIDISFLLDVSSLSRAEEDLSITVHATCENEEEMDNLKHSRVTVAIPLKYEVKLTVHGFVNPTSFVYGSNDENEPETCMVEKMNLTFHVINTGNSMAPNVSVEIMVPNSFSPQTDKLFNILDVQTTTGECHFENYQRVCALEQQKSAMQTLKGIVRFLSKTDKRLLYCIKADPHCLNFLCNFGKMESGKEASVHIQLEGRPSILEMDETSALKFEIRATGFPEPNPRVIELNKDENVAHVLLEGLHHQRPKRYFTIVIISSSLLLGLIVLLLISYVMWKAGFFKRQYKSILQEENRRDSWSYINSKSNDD
FGF22 binding-1 – binders of human FGF22 protein, primary screen, FGF22 synaptogenesis inhibitor project, biophysical, thermal shift, single point. activity (Tm shift, normalised), % at 9.99 µM. Fibroblast growth factor 22 (Homo sapiens), Q9HCT0. recombinant FGF22 thermal shift, SYPRO orange fluorescence; percent of sucrose octasulfate shift, DMSO zero. 340,000 tested, 1.5% active. AID 651658, 2012;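 active means mean Tm shift, scaled 0 neutral to 100 positive control, at about 1.3% or above, every replicate too, limit read from the data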
Exocytosis inh – LAMP-1 surface exposure blockers, TALL-104 cells – cell-based, flow cytometry, MLPCN library, primary screen. AID 651702, 2012. 360,000 tested, 0.66% active. TALL-104 LAMP-1 surface exposure; cells stimulated with thapsigargin and PMA. inhibition, % at 10 µM;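 active means inhibition above about 55%, limit read from the data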
MT1-MMP act inh – blockers of MT1-MMP proenzyme processing, primary screen, HT1080 RFP-PRO-GFP cells, GFP/RFP fluorescence; Matrix metalloproteinase-14 (Homo sapiens), P50281; GFP/RFP ratio fluorescence, overnight; percent of plate control window, DMSO zero; GFP/RFP ratio change, % at 20 µM; 360,000 tested, 0.061% active;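 active means GFP/RFP ratio change of at least 30% with cell ATP level not reduced by more than half and red fluorescence within 50% of control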
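Assay system – RFP-PRO-GFP reporter HT1080 cells · Compound dosing – single dose of 20 µM compound, 1% DMSO final · Incubation – overnight compound exposure at 37 °C · Measure – GFP/RFP fluorescence ratio · Benchmarks – DMSO wells and RFP-L50D-GFP cells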
ABCB6 inh MLPCN – ABCB6 transporter inhibitors, primary screen, K562-ABCB6 cells, flow cytometry, MLPCN library; fluorescence ratio to DMSO, % at 10 µM; 360,000 tested, 0.19% active; ATP-binding cassette sub-family B member 6 (Homo sapiens), Q9NP58; K562-ABCB6 porphyrin accumulation, 1 h; hits give low values;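 active means fluorescence ratio to DMSO below 75%, the collection mean minus 3 SD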;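 further: signal is porphyrin accumulated inside mitochondria; 100% equals median channel fluorescence of DMSO control wells; lower ratio means ABCB6 inhibition with less porphyrin fluorescence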
FGF22 binding-2 – binders of human FGF22 protein, dose response, FGF22 synaptogenesis inhibitor project, biophysical, thermal shift, cherry-pick retest. shares compounds with FGF22 binding-1. AID 720646, 2013. recombinant FGF22 thermal shift, SYPRO orange fluorescence. thermal shift activity, °C (ΔTm) at 38 µM. 1,000 tested, 2% active;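 active means fitted rise in melting shift crosses a set limit at or below the top valid dose tested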
SYPRO no-protein – compound-only thermal shift signal without protein, dose response, artefact control for FGF22 binder project, biochemical, cherry-picked samples, RT-PCR instrument; compound-only SYPRO orange thermal shift counter-screen, no protein; 1,000 tested, 2% active; shares compounds with FGF22 binding-1; AC50, µM (titrated, usually from 38 µM);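 active means rising signal whose fitted curve reaches the 0.54 level within the top valid dose, showing a melting point, actives reach about 13 µM in these data; inactive means the rest, including activity in the opposite direction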; further: value is where the raw curve crosses a fixed level and not half-maximal
* hit, by the source's call; [ ] = remark or other dose. A selection: hits, their analogues and other compounds. The true share with any hit is near 2%.

Cc1ccc(NC(=O)c2ccc(Cl)c(S(=O)(=O)NCC3CCCO3)c2)c(O)c1 (stereo not given) was read as DAGLB inh 1, VLA-4 inh -1, FGF22 binding-1 30*, Exocytosis inh 2, MT1-MMP act inh 5, ABCB6 inh MLPCN 106, FGF22 binding-2 0.18 and SYPRO no-protein inactive.
For COc1ccccc1CNc1ncnc2cc(Cl)ccc12 the results were DAGLB inh -2, Exocytosis inh 2, MT1-MMP act inh -1 and ABCB6 inh MLPCN 97.
`COc1cccc(NC(=O)COc2cccc(-n3cnnn3)c2)c1` gave DAGLB inh 1, VLA-4 inh 1, FGF22 binding-1 1, Exocytosis inh -1, MT1-MMP act inh 2 and ABCB6 inh MLPCN 100.
Screening CO[C@H](CN(C)S(=O)(=O)c1cccc(Cl)c1)[C@H](C)CN([C@@H](C)CO)S(=O)(=O)c1cccc(Cl)c1 returned FGF22 binding-1 1.8*, FGF22 binding-2 0.12[42 µM] and SYPRO no-protein inactive.
For CO[C@H]1CN(C)C(=O)c2cc(NC(=O)c3cccc(F)c3)ccc2OC[C@H](C)NC[C@@H]1C the results were FGF22 binding-1 2.0*, FGF22 binding-2 0.095 and SYPRO no-protein inactive.
`Brc1ccccc1/C=N/Nc1ccccn1` gave DAGLB inh -4, VLA-4 inh -1, FGF22 binding-1 2.2*, Exocytosis inh -3, MT1-MMP act inh -4, ABCB6 inh MLPCN 95, FGF22 binding-2 0.2 and SYPRO no-protein inactive.
`CC(=O)Oc1ccc(/C=C2\N=C(C3CCCCC3)OC2=O)cc1` gave DAGLB inh -2, VLA-4 inh 14, FGF22 binding-1 0, Exocytosis inh 40, MT1-MMP act inh -3 and ABCB6 inh MLPCN 92.
CC(C)C#Cc1cnc2c(c1)C(=O)N([C@@H](C)CO)C[C@H](C)[C@H](CN(C)C(=O)c1cnccn1)O2 was read as FGF22 binding-1 1.3*, FGF22 binding-2 0.16[42 µM] and SYPRO no-protein inactive.
COCC(=O)NC[C@H]1[C@H](c2ccc(C3=CCCC3)cc2)[C@@H](CO)N1C(C)=O was read as FGF22 binding-1 1.3*, FGF22 binding-2 -0.058[42 µM] and SYPRO no-protein inactive.
`COc1ccc(CCC(C)NC(=O)Cc2ccc(OC)c(OC)c2)c(OC)c1` (stereo not given) gave DAGLB inh 0, VLA-4 inh 24, FGF22 binding-1 29*, Exocytosis inh 11, MT1-MMP act inh 0, ABCB6 inh MLPCN 95, FGF22 binding-2 0.073 and SYPRO no-protein inactive.
O=C1C(NS(=O)(=O)c2ccccc2)=C(N2CCN(c3ccc(F)cc3)CC2)C(=O)c2ccccc21 was read as DAGLB inh 27, VLA-4 inh 2, FGF22 binding-1 0, Exocytosis inh -2, MT1-MMP act inh 14 and ABCB6 inh MLPCN 98.
Cc1nc2ccc(NC(=O)c3ccc(C)c(S(=O)(=O)N4CCOCC4)c3)cc2s1 was read as DAGLB inh -3, VLA-4 inh -1, FGF22 binding-1 1.6*, Exocytosis inh 3, MT1-MMP act inh 7, ABCB6 inh MLPCN 92, FGF22 binding-2 0.043 and SYPRO no-protein inactive.
For O=C(NCCc1ccccc1)/C(=C\c1ccc([N+](=O)[O-])cc1)NC(=O)c1ccc(Br)cc1 the results were DAGLB inh 1, VLA-4 inh 14, FGF22 binding-1 0, Exocytosis inh -4, MT1-MMP act inh 0 and ABCB6 inh MLPCN 97.
For C(=N\Nc1nc(Nc2ccccc2)nc(N2CCOCC2)n1)/c1c[nH]c2ccccc12 the results were VLA-4 inh 5.
`O=C(O)/C=C/c1cccc(NC(=O)Nc2ccc([N+](=O)[O-])cc2)c1` gave DAGLB inh 3, VLA-4 inh -7, FGF22 binding-1 1.6*, Exocytosis inh -12, MT1-MMP act inh -5, ABCB6 inh MLPCN 90, FGF22 binding-2 0.077 and SYPRO no-protein inactive.
`CCCCNC(=O)C1(C)CCCCN1C(=O)c1c(F)ccc(C)c1F` (stereo not given) gave FGF22 binding-1 1.7*, Exocytosis inh -2, MT1-MMP act inh -5, ABCB6 inh MLPCN 98, FGF22 binding-2 0.19 and SYPRO no-protein inactive.
Screening Cc1ccc(S(=O)(=O)Nc2ccc3c(c2)CC(=O)N([C@@H](C)CO)C[C@H](C)[C@@H](CN(C)S(C)(=O)=O)O3)cc1 returned FGF22 binding-1 2.2*, FGF22 binding-2 0.029 and SYPRO no-protein inactive.
`OCC1C2c3ccccc3C(c3ccccc32)C1CO` (stereo not given) gave DAGLB inh 0, VLA-4 inh 2, FGF22 binding-1 0, Exocytosis inh 8, MT1-MMP act inh -1 and ABCB6 inh MLPCN 93.
N#C/C(=C(/O)CCl)c1nnc2n1CCCCC2 was read as DAGLB inh -2, VLA-4 inh -8, FGF22 binding-1 0, Exocytosis inh -2, MT1-MMP act inh -2 and ABCB6 inh MLPCN 95.
`Cc1noc(NC(=O)c2cccc(Cl)c2Cl)c1C#N` gave DAGLB inh 0, VLA-4 inh 4, FGF22 binding-1 1.3*, Exocytosis inh -2, MT1-MMP act inh -2, ABCB6 inh MLPCN 96, FGF22 binding-2 -0.1 and SYPRO no-protein inactive.
COc1ccc(S(=O)(=O)N2CCOCC2)cc1OC was read as DAGLB inh 0, VLA-4 inh 0, Exocytosis inh 4, MT1-MMP act inh -1 and ABCB6 inh MLPCN 103.
O=C(N/N=C/c1ccsc1)c1c[nH]c2ccccc12 was read as DAGLB inh -2, VLA-4 inh 6, FGF22 binding-1 3.7*, Exocytosis inh -2, MT1-MMP act inh 0, ABCB6 inh MLPCN 103, FGF22 binding-2 -0.063 and SYPRO no-protein inactive.
